Data as given in ChEMBL document CHEMBL2440054, “Largazole Arrests Cell Cycle at G1 Phase and Triggers Proteasomal Degradation of E2F1 in Lung Cancer Cells” (ACS Med Chem Lett, 2013).
Active and inactive are the calls of the source. The calls are words filed in the database; no cut-off is given here.

Experiments:
A549 [1] = assay: Cell cycle arrest in human A549 cells assessed as accumulation at G1 phase at 0.1 uM after 24 hrs by propidium iodide staining-based flow cytometric analysis (reference value: 48.3%); type: functional
A549 [2] = assay: Cell cycle arrest in human A549 cells assessed as accumulation at G2 phase at 0.1 uM after 24 hrs by propidium iodide staining-based flow cytometric analysis (reference value: 3.7%); type: functional
[3] = target: Transcription factor E2F1 (Homo sapiens) (UniProt Q01094); assay: Induction of E2F1 degradation in human 95-D cells at 0.1 uM after 12 to 24 hrs by Western blotting analysis; type: cell-based
Sequence of Transcription factor E2F1 (Homo sapiens) (Q01094 whole entry): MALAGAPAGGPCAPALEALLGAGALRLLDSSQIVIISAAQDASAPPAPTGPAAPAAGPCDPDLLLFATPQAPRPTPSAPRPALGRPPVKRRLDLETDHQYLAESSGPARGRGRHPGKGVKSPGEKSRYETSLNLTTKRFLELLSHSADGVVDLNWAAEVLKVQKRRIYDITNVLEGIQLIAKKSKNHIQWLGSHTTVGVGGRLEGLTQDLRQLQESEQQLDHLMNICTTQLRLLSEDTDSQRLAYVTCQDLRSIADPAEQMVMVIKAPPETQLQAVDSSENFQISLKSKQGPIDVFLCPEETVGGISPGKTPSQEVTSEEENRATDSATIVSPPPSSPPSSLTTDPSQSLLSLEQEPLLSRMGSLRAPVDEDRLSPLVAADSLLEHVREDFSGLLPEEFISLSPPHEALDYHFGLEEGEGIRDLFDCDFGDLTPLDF
Method in brief: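 Each cell line (16-HBE, 95D, L78, H1975, H460) treated with 0.1 μM largazole for indicated times. Lysates Western blotted for E2F1.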

A549 [4] = assay: Induction of apoptosis in human A549 cells assessed as increase in cleaved caspase-3 level at 0.1 uM after 48 hrs by Western blotting analysis; type: functional, cell-based
Method in brief: (§1)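 A549 cells exposed to 0.1 μM for a time course, then lysed and Western blotted. Read-outs are pro- and cleaved caspase-9, pro- and active caspase-3, and cleaved PARP.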

A549 [5] = assay: Induction of apoptosis in human A549 cells assessed as effect on caspase-8 protein expression at 0.1 uM after 48 hrs by Western blotting analysis; type: functional, cell-based
Method in brief: (§2)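 A549 cells given largazole 0.1 μM for indicated times, lysed, and Western blotted for pro-/cleaved caspase-9, caspase-8, pro-/active caspase-3 and PARP.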

NCI-H460 [6] = assay: Cytotoxicity against human NCI-H460 cells assessed as inhibition of colony formation pretreated for 24 hrs followed by seeding measured after 10 days by clonogenic assay; type: functional, cell-based
Method in brief: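 Soft-agar clonogenic assay. Cells pretreated 24 h with largazole or DMSO, then seeded in 0.3% soft agar upper layer over 0.6% soft agar lower layer. Colonies counted by microscope after 10 days. Mean ± SD of three independent experiments.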

[7] = target: Histone deacetylase 1 (Homo sapiens) (UniProt Q13547); conditions: NCI-H460, 0.1 uM
Sequence of Histone deacetylase 1 (Homo sapiens) (Q13547 whole entry): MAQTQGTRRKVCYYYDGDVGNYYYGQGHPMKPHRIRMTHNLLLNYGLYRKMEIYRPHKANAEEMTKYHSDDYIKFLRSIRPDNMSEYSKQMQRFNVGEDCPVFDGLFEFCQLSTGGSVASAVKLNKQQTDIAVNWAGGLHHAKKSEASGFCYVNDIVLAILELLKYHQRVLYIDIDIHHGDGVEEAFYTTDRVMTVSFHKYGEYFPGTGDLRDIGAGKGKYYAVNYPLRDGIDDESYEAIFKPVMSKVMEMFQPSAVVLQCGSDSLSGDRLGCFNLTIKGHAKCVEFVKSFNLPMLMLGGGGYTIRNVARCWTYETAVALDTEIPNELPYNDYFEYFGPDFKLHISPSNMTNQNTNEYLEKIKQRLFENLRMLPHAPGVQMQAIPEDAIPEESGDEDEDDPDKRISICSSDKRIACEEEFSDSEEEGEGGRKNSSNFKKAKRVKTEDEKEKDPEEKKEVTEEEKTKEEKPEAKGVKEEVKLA

[8] = Cytotoxicity against human GLC82 cells after 48 hrs by CCK-8 assay; type: functional, cell-based; conditions: GLC82, 48 h
Method in brief: (§3)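 Cells treated with a range of largazole concentrations for 48 h. Proliferation read by CCK-8 assay; IC50 derived from the concentration series.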

A549 [9] = assay: Induction of apoptosis in human A549 cells assessed as decrease in pro-caspase-3 level at 0.1 uM after 48 hrs by Western blotting analysis; type: functional, cell-based; method in brief: as §2
A549 [10] = assay: Effect on cyclin D1 protein expression in human A549 cells at 0.1 uM after 6 to 36 hrs by Western blotting analysis; type: functional, cell-based
Method in brief: (§4)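 A549 cells exposed to 0.1 μM largazole over a time course, lysed, and Western blotted for cyclin D1, CDK2, CDK4, p21 and p27.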

A549 [11] = assay: Effect on CDK4 protein expression in human A549 cells at 0.1 uM after 6 to 36 hrs by Western blotting analysis; type: functional, cell-based; method in brief: as §4
[12] = target: T1, Retinoblastoma-associated protein (Homo sapiens) (UniProt P06400); assay: Dephosphorylation of Rb in human A549 cells assessed as increase in E2F1-HDAC1 interaction at 0.1 uM after 8 hrs by immunoprecipitation and Western blotting analysis; type: cell-based
T1 sequence (whole entry): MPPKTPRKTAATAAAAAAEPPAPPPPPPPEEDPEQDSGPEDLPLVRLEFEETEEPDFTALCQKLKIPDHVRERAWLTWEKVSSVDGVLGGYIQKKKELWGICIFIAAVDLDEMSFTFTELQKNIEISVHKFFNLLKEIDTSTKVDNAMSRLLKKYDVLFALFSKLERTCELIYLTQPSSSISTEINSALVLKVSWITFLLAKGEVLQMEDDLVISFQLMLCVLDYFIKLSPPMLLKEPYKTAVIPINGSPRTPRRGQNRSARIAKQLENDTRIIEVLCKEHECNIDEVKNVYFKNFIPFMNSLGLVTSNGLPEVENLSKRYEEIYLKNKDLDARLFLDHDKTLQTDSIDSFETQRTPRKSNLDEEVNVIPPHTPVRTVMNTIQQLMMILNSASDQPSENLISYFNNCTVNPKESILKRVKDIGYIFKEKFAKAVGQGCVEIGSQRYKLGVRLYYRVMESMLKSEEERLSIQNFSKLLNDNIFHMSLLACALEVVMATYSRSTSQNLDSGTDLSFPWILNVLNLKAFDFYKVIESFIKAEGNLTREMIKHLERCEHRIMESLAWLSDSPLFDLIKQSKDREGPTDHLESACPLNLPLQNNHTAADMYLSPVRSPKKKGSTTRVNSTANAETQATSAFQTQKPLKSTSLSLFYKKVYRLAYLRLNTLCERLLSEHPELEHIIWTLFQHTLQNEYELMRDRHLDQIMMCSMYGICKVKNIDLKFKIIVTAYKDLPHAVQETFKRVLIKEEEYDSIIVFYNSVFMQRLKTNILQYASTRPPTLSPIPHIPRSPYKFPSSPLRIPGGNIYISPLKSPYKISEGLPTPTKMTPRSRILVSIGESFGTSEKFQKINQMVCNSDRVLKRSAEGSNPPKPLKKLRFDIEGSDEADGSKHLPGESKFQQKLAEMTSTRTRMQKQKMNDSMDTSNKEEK
Method in brief: (§5)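 A549 cells treated with 0.1 μM largazole for 8 h and lysed. Lysates immunoprecipitated, then Western blotted with the indicated antibodies.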

A549 [13] = assay: Effect on CDK2 protein expression in human A549 cells at 0.1 uM after 6 to 36 hrs by Western blotting analysis; type: functional, cell-based; method in brief: as §4
[14] = target: T1, Retinoblastoma-associated protein (Homo sapiens); assay: Dephosphorylation of Rb in human A549 cells assessed as increase in Rb-E2F1 interaction at 0.1 uM after 8 hrs by immunoprecipitation and Western blotting analysis; type: cell-based; method in brief: as §5
A549 [15] = assay: Upregulation of p27 protein expression in human A549 cells at 0.1 uM after 12 hrs by Western blotting analysis; type: functional, cell-based
Method in brief: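 A549 cells exposed to 0.1 μM over a time course, then lysed and Western blotted for G1 regulators including p21 and p27.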

NCI-H460 [16] = assay: Cell cycle arrest in human NCI-H460 cells assessed as accumulation at S phase at 0.06 uM after 24 hrs by propidium iodide staining-based flow cytometric analysis (reference value: 31.6%); type: functional
[17] = target: Transcription factor E2F1 (Homo sapiens) (UniProt Q01094); assay: Induction of E2F1 degradation in human A549 cells at 0.1 uM after 12 hrs by Western blotting analysis in presence of proteasome inhibitor MG-132; type: cell-based
Method in brief: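 A549 cells pretreated 2 h with bortezomib (100 nM) or MG-132 (10 μM), then given largazole 0.1 μM for a further 12 h. Lysates Western blotted for E2F1.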

A549 [18] = assay: Cell cycle arrest in human A549 cells assessed as accumulation at G2 phase at 0.06 uM after 24 hrs by propidium iodide staining-based flow cytometric analysis (reference value: 3.7%); type: functional
A549 [19] = assay: Downregulation of E2F1 protein expression in human A549 cells after 12 hrs by Western blotting analysis; type: functional, cell-based
Method in brief: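 A549 cells treated with 0.1 μM largazole over a time course, or with a range of concentrations for 12 h. Lysates Western blotted for E2F1.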

[20] = Cytotoxicity against human 16HBE cells after 48 hrs by CCK-8 assay; type: cell-based; conditions: 16HBE14o-; method in brief: as §3
A549 [21] = assay: Induction of apoptosis in human A549 cells assessed as increase in cleaved caspase-9 level at 0.1 uM after 48 hrs by Western blotting analysis; type: functional, cell-based; method in brief: as §1

Q: Which results are given for `CCCCCCCC(=O)SCC/C=C/[C@@H]1CC(=O)NCc2nc(cs2)C2=N[C@@](C)(CS2)C(=O)N[C@@H](C(C)C)C(=O)O1` [LARGAZOLE]?
A: Activity (A549 [1]): 88.2%; Activity (A549 [2]): 3.3%; Activity [3]: Active; Activity (A549 [4]): Active; Activity (A549 [5]): inactive; inhibition (NCI-H460 [6]): Dose-dependent effect; inhibition [7]: Active; IC50 [8]: 190 nM; Activity (A549 [9]): Active; Activity (A549 [10]): inactive; Activity (A549 [11]): inactive; Activity [12]: Active; Activity (A549 [13]): inactive; Activity [14]: Active; Activity (A549 [15]): Active; Activity (NCI-H460 [16]): 10.4%; Activity [17]: inactive; Activity (A549 [18]): 3.1%; Activity (A549 [19]): Dose-dependent effect; IC50 [20]: > 10000 nM; Activity (A549 [21]): Active
